Measurements taken from ChEMBL document CHEMBL1124328, “Hypoxia-selective antitumor agents. 1. Relationships between structure, redox properties and hypoxia-selective cytotoxicity for 4-substituted derivatives of nitracrine” (J Med Chem, 1989).

Columns and labels:
[1] = Dissociation constant of the compound; assay type: physicochemical
[2] = Relative lipophilicity of the compound; assay type: physicochemical; settings: octanol/water
Nucleic Acid = test: Logarithm of association constant for binding to poly[d(A-T)], determined by ethidium displacement; assay type: nucleic-acid assay
Summary of the method: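 Ethidium displacement assay with poly[d(A-T)], giving log association constant. No quenching corrections were applied.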

[3] = Cytotoxicity was measured under aerobic conditions by the clonogenic assay against Chinese hamster ovary (subline AA8) cells; assay type: cell-based, Cricetulus griseus; set-up: unit not given here
Summary of the method: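 CHO AA8 cells were grown in alpha MEM with 10% FCS, then taken to unfed plateau phase in spinner flasks (1.0–1.3 × 10⁶ cells/mL). Cells were resuspended in 5% FCS medium, and cells and drug were pre-equilibrated separately for 45 min at 37 °C under flowing 5% CO₂ in air. Exposure was as stirred suspension for up to 3 h, with plating efficiency sampled over time. CT₁₀ is the concentration × time giving 10% survival.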

[4] = Ratio of cytotoxicity determined in air to that of cytotoxicity determined in N2 was measured under aerobic conditions to hypoxic conditions by the clonogenic assay against Chinese hamster ovary (subline AA8) cells; assay type: cell-based, Cricetulus griseus; settings: subline AA8 (CHO-AA8)
Summary of the method: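 Clonogenic survival of plateau-phase AA8 cells in stirred suspension at 37 °C. Cells and drug were pre-gassed separately for 45 min with 5% CO₂ in air or in N₂, then mixed using a gas-purged syringe. Plating efficiency was sampled over up to 3 h. Drug levels were chosen to give similar killing rates under both gases. Ratio = CT₁₀(air)/CT₁₀(N₂), where CT₁₀ is concentration × time for 10% survival.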

[5] = Compound's one-electron reduction potential (E(1)) has been measured by radiolysis at pK1
Summary of the method: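 Calculated from E(1) measured at pH 7 using the paper's pH-dependence expression. Side-chain pKa values (pK2, pKr2) were assumed equal for all derivatives, and the acridine radical pKa was assumed 4.3 pH units above pK1.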

[6] = Compound''s one-electron reduction potential (E(1)) has been measured by radiolysis at pH 7
Summary of the method: (§1)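 Pulse radiolysis on a 1.8 MV linac (ca. 3 Gy in 0.2 μs) of solutions at 21 °C in a 2-cm pathlength cell, buffered at pH 7 with 2 mM sodium phosphate. Dose was set by aerated 10 mM KSCN absorbance at 472 nm. The equilibrium constant K for ArNO₂/ArNO₂•⁻ versus benzylviologen came from radical ratios over various substrate concentrations. E(1) was derived from K relative to E(BV²⁺/BV•⁺).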

[7] = Equilibrium constant measured by the pulse radiolysis at pH 7; assay type: ADME; summary of the method: as §1
[8] = Dissociation constant was determined; assay type: physicochemical

| Compound | pKa [1] | Rm [2] | Log Ke (Nucleic Acid) | CT10 [3] | selectivity ratio [4] | E [5] | Log K (Nucleic Acid) | E [6] | K [7] | pKa [8] |
| --- | --- | --- | --- | --- | --- | --- | --- | --- | --- | --- |
| CN(C)CCCNc1c2ccccc2nc2c(N(CCO)CCO)ccc([N+](=O)[O-])c12 | 6.53 | -0.74 | 6.73 M-1 | 540 | 6 |  |  |  |  |  |
| CN(C)CCCNc1c2ccccc2nc2c(Cl)ccc([N+](=O)[O-])c12 | 5 | -0.25 |  | 0.68 | 13.6 | -225 mV | 5.95 M-1 | -325 mV | 7 M⁻¹ |  |
| CN(C)CCCNc1c2ccccc2nc2c(F)ccc([N+](=O)[O-])c12 | 5.41 | -0.46 |  | 2 | 5.3 | -277 mV | 6.15 M-1 | -354 mV | 2.4 M⁻¹ |  |
| CN(C)CCCNc1c2ccccc2nc2cccc([N+](=O)[O-])c12 [NITRACRINE] | 6.21 | -0.85 |  | 0.47 | 9.9 | -270 mV | 6.92 M-1 | -303 mV | 18 M⁻¹ |  |
| COc1ccc([N+](=O)[O-])c2c(NCCCN(C)C)c3ccccc3nc12 | 6.61 | -0.88 |  | 22 | 16 | -346 mV | 6.76 M-1 | -361 mV | 1.9 M⁻¹ |  |
| COC(=O)c1ccc([N+](=O)[O-])c2c(NCCCN(C)C)c3ccccc3nc12 |  |  |  | 8 | 0.32 | -164 mV | 6.06 M-1 | -244 mV | 175 M⁻¹ | 5.35 |
| CC(=O)OCCN(CCOC(C)=O)c1ccc([N+](=O)[O-])c2c(NCCCN(C)C)c3ccccc3nc12 | 6.2 | -0.29 |  | 575 | 11.5 | -280 mV | 6.5 M-1 | -314 mV | 11.7 M⁻¹ |  |
| Cc1ccc([N+](=O)[O-])c2c(NCCCN(C)C)c3ccccc3nc12 | 6.29 | -0.76 |  | 2 | 10 | -292 mV | 7.23 M-1 | -321 mV | 8.8 M⁻¹ |  |
| CN(C)CCCNc1c2ccccc2nc2c(N(C)C)ccc([N+](=O)[O-])c12 | 6.47 | -0.63 |  | 720 | 16 | -314 mV | 7.11 M-1 | -334 mV | 5.3 M⁻¹ |  |
